Data from ChEMBL document CHEMBL2417499, “Structure-activity relationship studies of Niemann-Pick type C1-like 1 (NPC1L1) ligands identified by screening assay monitoring pharmacological chaperone effect” (Bioorg Med Chem, 2013).
One block for each compound: values may come before it. Calls of active or inactive are those of the source. No cut-off for these calls is given here.

Legend:
[1] = system: HEK293; assay: Binding affinity to human GFP-tagged NTD-deleted NPC1L1 L1072T/L1168I mutant expressed in HEK293 cells assessed as localization to plasma membrane at 10 uM after 24 hrs by fluorescence microscopic analysis; assay type: cell-based
In short: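 HEK293 cells stably expressing the GFP-tagged NTD-deleted mutant were treated for 24 h with 0.1% final DMSO, then fixed in 3.7% formaldehyde. Cells were imaged at ×100 and scored from ER (0) to PM (1) over 25 images, reported as % plasma membrane localization.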

[2] = system: HEK293; assay: Binding affinity to human GFP-tagged NPC1L1 L1072T/L1168I mutant expressed in HEK293 cells assessed as localization to endoplasmic reticulum and plasma membrane at 10 uM after 24 hrs by fluorescence microscopic analysis; assay type: cell-based
In short: (§1)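 HEK293 cells stably expressing NPC1L1-GFP mutant from a CMV promoter, kept under G418 (0.4 mg/mL). Seeded at 6,000 cells/well on poly-lysine-coated glass in DMEM with 1% FBS. Dosed next day in 0.1% DMSO final for 24 h, then fixed in 3.7% formaldehyde and imaged at ×100. Each cell in 25 images scored ER 0 to PM 1; mean reported as % plasma membrane localization.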

[3] = system: HEK293; assay: Binding affinity to human GFP-tagged NPC1L1 L1072T/L1168I mutant expressed in HEK293 cells assessed as localization to endoplasmic reticulum and plasma membrane at 3 uM after 24 hrs by fluorescence microscopic analysis; assay type: cell-based; in short: as §1
[4] = target: T1, NPC intracellular cholesterol transporter 1 (Homo sapiens) (UniProt O15118); assay: (§2) Binding affinity to NPC1 (unknown origin)
T1 sequence (whole entry): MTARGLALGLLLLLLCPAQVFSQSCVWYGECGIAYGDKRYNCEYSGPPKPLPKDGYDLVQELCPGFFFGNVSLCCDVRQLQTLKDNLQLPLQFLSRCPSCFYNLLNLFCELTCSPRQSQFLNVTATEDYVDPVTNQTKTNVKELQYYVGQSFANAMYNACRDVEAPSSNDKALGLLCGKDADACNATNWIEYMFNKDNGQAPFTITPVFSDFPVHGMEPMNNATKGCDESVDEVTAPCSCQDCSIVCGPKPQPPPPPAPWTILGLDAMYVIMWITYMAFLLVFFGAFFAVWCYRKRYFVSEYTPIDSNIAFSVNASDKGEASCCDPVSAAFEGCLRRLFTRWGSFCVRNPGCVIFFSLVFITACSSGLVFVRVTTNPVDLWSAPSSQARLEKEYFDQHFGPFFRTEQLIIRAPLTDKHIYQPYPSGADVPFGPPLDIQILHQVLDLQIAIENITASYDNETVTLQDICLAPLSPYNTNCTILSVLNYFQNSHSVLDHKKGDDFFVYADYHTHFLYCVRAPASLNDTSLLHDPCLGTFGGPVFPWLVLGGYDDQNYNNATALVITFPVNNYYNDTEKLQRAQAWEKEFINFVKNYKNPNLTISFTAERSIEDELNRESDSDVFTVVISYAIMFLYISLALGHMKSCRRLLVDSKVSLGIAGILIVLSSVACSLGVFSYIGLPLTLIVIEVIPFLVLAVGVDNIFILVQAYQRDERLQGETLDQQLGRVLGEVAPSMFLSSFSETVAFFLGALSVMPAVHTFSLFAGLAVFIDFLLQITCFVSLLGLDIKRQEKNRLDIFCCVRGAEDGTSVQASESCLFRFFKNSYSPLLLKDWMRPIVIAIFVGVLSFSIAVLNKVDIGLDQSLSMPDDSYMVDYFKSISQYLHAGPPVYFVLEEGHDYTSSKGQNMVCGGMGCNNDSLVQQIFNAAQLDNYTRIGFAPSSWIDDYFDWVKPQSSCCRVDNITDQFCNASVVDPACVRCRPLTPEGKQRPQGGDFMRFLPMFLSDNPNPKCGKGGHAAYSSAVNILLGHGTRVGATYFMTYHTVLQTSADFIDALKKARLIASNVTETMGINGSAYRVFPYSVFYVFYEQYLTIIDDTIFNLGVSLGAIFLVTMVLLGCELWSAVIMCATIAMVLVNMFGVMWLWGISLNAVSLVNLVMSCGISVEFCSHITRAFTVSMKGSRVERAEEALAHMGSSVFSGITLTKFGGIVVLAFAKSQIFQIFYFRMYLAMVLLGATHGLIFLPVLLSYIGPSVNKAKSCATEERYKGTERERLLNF

[5] = system: HEK293; assay: Competitive binding affinity to human GFP-tagged NPC1L1 L1072T/L1168I mutant expressed in HEK293 cells assessed as localization to endoplasmic reticulum and plasma membrane at 0.01 to 10 uM after 24 hrs by fluorescence microscopic analysis in presence of N,N-(Dimethyl)-delta(5)-cholenamid-3beta-yl N,N-bis(2-hydroxyethyl)carbamate; assay type: cell-based
[6] = system: HEK293; assay: Binding affinity to human GFP-tagged NTD-deleted NPC1L1 L1072T/L1168I mutant expressed in HEK293 cells assessed as protein stabilization after 24 hrs by fluorescence assay; assay type: cell-based
In short: (§3)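 Stable HEK293 lines were grown to 70% confluency in phenol red-free medium in 12-well plates and exposed to vehicle or compound for 24 h. Supernatant GFP fluorescence was read and normalized to BCA total protein, n = 3.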

[7] = Binding affinity to human GFP-tagged NTD-deleted NPC1L1 L1072T/L1168I mutant expressed in HEK293 cells assessed as localization to plasma membrane after 24 hrs by fluorescence microscopic analysis; assay type: cell-based
In short: (§4)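 HEK293 cells stably expressing the GFP-tagged construct (G418 0.4 mg/mL) were seeded at 6,000 cells/well in DMEM with 1% FBS on poly-lysine-coated glass. On day 2 they were treated for 24 h, final DMSO 0.1%. Cells were fixed in 3.7% formaldehyde and imaged at ×100. Across 25 images, cells were scored ER 0 to PM 1 and averaged as % plasma membrane localization. EC50 was taken from this score.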

[8] = system: HEK293; assay: Binding affinity to human GFP-tagged NPC1L1 L1072T/L1168I mutant expressed in HEK293 cells assessed as protein stabilization after 24 hrs by fluorescence assay; assay type: cell-based; in short: as §3
[9] = species on record: Homo sapiens; assay: Selectivity ratio of EC50 for NPC1 (unknown origin) to EC50 for human GFP-tagged NPC1L1 L1072T/L1168I mutant
[10] = target: T2, NPC intracellular cholesterol transporter 1 (Homo sapiens, UniProt O15118); assay: as §2
T2 sequence (O15118 whole entry): T1 sequence (whole entry)

[11] = Binding affinity to human GFP-tagged NPC1L1 L1072T/L1168I mutant expressed in HEK293 cells assessed as localization to endoplasmic reticulum and plasma membrane after 24 hrs by fluorescence microscopic analysis; assay type: cell-based; conditions: read-out: EC50; in short: as §4

Structure (SMILES): CCCCN(CCCC)C(=O)O[C@H]1CC[C@@]2(C)C(=CC[C@H]3[C@@H]4CC[C@H]([C@H](C)CCC(=O)N(C)C)[C@@]4(C)CC[C@@H]32)C1
Activity [1]: inactive
Activity [2]: inactive

Structure (SMILES): CC(C)CCC[C@@H](C)[C@H]1CC[C@H]2[C@@H]3C[C@@H](O)[C@@]4(O)C[C@@H](O)CC[C@]4(C)[C@H]3CC[C@]12C
Activity [3]: inactive
Activity [4]: Active

Structure (SMILES): O=C1[C@H](CC[C@H](O)c2ccc(F)cc2)[C@@H](c2ccc(O)cc2)N1c1ccc(F)cc1
Activity [5]: inactive
Activity [2]: inactive

EC50 [7]: 1.7 µM
Ratio EC50 [9]: 2.5
EC50 [10]: 1.6 µM
EC50 [11]: 0.65 µM
Structure (SMILES): C[C@H](CCC(=O)N(C)C)[C@H]1CC[C@H]2[C@@H]3CC=C4C[C@@H](OC(=O)N(CCO)CCO)CC[C@]4(C)[C@H]3CC[C@]12C
Activity [6]: Active
Activity [8]: Dose-dependent effect
